miR122 inh: blocks miR-122 activity in Huh7 sensor cells | Huh7 miR-122 Renilla luciferase sensor, 48 h; neutral wells = 0, positive control = 100 | activation (reporter increase), % at 12.5 µM | 340,000 compounds, 0.3% hits | AID 602342;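 active means mean replicate activation score at least 90 and every replicate individually at or above 90; inconclusive means only one of the two criteria met; inactive means neither criterion met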;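 further: higher luciferase means less miR-122 activity so hits act as miR-122 inhibitors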
Env fusion inh: blocks HIV Env-driven cell-cell fusion; HeLa-JRFL Env/CEM21 cell fusion, luciferase; inhibition, % at 12.3 µM; 360,000 compounds, 1.1% hits; AID 651610;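 active means mean replicate inhibition score of at least 50 and every replicate individually at or above 50; inconclusive means only one of the two criteria met; inactive means mean below 50 and not all replicates reaching 50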;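 further: 0% = plate neutral controls and 100% = maraviroc near 300 nM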
dFosB activator: mouse delta FosB homodimer activation | P13346 | purified delta FosB, TAMRA-CDK5 oligo fluorescence polarization; percent of positive-control signal above neutral wells | activation, % at 25 µM | 340,000 compounds, 0.99% hits;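 active means mean activation above about 17%, with every replicate also reaching it, limit read from the data, passing the limit was not always enough; inconclusive means only one of the two conditions met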
Target sequence (P13346 whole entry, looked up): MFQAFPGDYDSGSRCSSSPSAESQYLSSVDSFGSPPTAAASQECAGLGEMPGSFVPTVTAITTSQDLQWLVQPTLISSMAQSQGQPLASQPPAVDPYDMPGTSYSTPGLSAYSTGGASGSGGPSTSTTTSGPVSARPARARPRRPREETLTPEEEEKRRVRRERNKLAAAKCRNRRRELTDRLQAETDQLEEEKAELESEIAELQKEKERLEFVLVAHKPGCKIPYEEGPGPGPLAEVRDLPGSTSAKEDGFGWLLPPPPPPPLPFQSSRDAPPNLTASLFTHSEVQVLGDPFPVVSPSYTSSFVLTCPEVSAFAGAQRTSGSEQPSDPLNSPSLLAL
Rtt109 HAT inh: C. albicans Rtt109 histone acetyltransferase inhibition | Q5AAJ8 | purified Rtt109/Vps75, ThioGlo CoA-SH fluorescence, 4 h | inhibition, % at 34.9 µM | 330,000 compounds, 0.16% hits | AID 540336;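 active means inhibition of at least 50% in every replicate; inconclusive means best replicate reaches 50% inhibition but some replicates fall short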
Target sequence (Q5AAJ8 whole entry, looked up): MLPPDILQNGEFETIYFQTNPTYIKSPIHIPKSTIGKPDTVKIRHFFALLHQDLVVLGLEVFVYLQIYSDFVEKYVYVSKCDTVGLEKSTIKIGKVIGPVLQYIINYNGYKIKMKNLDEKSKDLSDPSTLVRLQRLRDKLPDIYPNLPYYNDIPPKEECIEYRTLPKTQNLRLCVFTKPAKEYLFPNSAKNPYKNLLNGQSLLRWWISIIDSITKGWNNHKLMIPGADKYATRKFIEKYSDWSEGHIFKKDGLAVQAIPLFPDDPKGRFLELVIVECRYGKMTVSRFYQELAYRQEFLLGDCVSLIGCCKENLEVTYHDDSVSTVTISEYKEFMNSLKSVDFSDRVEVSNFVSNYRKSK
GSIS activator: GLuc luminescence reporter in INS-1E cells, primary screen for activators of glucose-dependent secretion of insulin. INS-1E GLuc reporter insulin secretion, 2-3 h. activation, % at 16.6 µM. 370,000 compounds, 0.61% hits. AID 743287;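 active means lowest replicate activation of at least 40%, so every replicate reaches that level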;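 further: 0% = median of neutral control wells and 100% = median of IBMX positive control wells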
Cneo AK release: Cryptococcus neoformans lysis via adenylate kinase release; AID 651654; lysis activity, % at 15 µM; 360,000 compounds, 0.2% hits; C. neoformans lysis, adenylate kinase release luminescence, 4 h; normalised: neutral wells 0, clomiphene wells 100;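 active means mean lysis activity across replicates of at least 80%, whatever share of replicates individually reach that level; inactive means mean lysis activity below 80%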
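Assay system: C. neoformans cells. Amount: yeast cell density of 5 × 10^6 cells/mL. Technique: AK luminescence. Buffer or medium: YPD. Times: static 4 h at 37 °C with compound, 1 h detection. Dosing: single-point compound dose. Read-out: lysis from increased AK signal.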
Active calls of the source: *; ? = inconclusive; / = no result given; + = active, no number; [ ] = remark or other dose. In the library only some 2.4% were active in any assay of this set; here they are far more common.

SMILES | miR122 inh | Env fusion inh | dFosB activator | Rtt109 HAT inh | GSIS activator | Cneo AK release
COC(=O)[C@H](Cc1ccccc1)NC(=O)Cn1cnc(C(=O)Nc2ccc(C)c(C)c2)n1 | 2 | 69* | -9 | -5 | 1 | -2
C=CCN=C1NC(c2cccc(Cl)c2)C(C(=O)OC)=C(C)N1Cc1ccc(C(F)(F)F)cc1 (stereo not given) | / | 16 | / | / | / | /
C/C=C/CN(C(=O)C#Cc1ccccc1)[C@H](CO[Si](C)(C)C(C)(C)C)c1ccccc1 | / | 2[16.7 µM] | / | / | / | 0
CC(C)(C)S(=O)N1Cc2cc(C(=O)O)nc(-c3cccc(C#CCC4CCCC4)c3)c2[C@H]1CCO (stereo not given in full) | / | / | / | / | 4 | /
Cc1ccc(CNC(=O)C2CCN(S(=O)(=O)c3cccc4nonc34)CC2)cc1 | 6 | 2 | 21* | -6 | -9 | 0
COc1ccc(CCNC(=O)c2cnc3scc(C)n3c2=O)cc1OC | 5 | 36 | -3 | 8 | 61* | 1
O=C(CCSc1nc2ccccc2s1)N/N=C/c1c(O)ccc2ccccc12 | / | 20 | 21* | -1 | 8 | -5
CCn1c(=NC(=O)CS(=O)(=O)c2ccccc2)sc2cccc(OC)c21 | / | 57* | -11 | 14 | -40 | 0
Cc1cccc(N2C(=O)N3[C@H](c4ccc(Cl)cc4)[C@@H]4C(=O)N(C5CCCCC5)C(=O)[C@@H]4[C@]3(Cc3ccc(Cl)cc3)C2=O)c1 | -5 | / | 9 | 1 | / | 0
CC(C)(C)NS(=O)(=O)c1ccc(NC(=S)NC(=O)C2CCC2)cc1 | 40 | -3 | -8 | 10 | -1 | -2
CN1CCN(C2Cc3ccccc3Sc3cc(C(F)(F)F)ccc32)CC1 (stereo not given) | / | 23 | / | / | 402* | /
CC(=O)COc1cc(C)cc2oc(=O)cc(-c3ccccc3)c12 | / | 4 | 6 | -4 | -5 | /
CCC[C@H](CN[C@@H](CNC)[C@H](C)CC)NCCc1cc(C(F)(F)F)cc(C(F)(F)F)c1 | -2 | -19 | 14 | 1 | 24 | 3
O=C(Nc1ccccc1)c1ccc(CN2CCc3ccccc3C2)cc1 | -8 | 61* | -1 | -9 | -36 | /
COc1cccc(S(=O)(=O)Nc2ccc3c(c2)[C@H]2C[C@H](CC(=O)NCc4ccc(Cl)cc4)O[C@@H](CO)[C@H]2O3)c1 | -2[16.7 µM] | 57*[16.7 µM] | / | / | -26 | -2
COc1cc2nc(NCCCN3CCN(C)CC3)n3nc(-c4ccccc4)nc3c2cc1OC | / | -79 | 166* | 82* | / | 7
O=C(Nc1cc(F)ccc1F)N1CC(=O)N2[C@H](CO)[C@@H](c3ccc(C#CC4CCCC4)cc3)[C@H]2C1 | / | / | / | / | -29 | /
CN1CCC(N(C)C(=O)c2ccc(Cl)c(S(=O)(=O)N3CCCCC3)c2)CC1 | 3 | 1 | -7 | -2 | 1 | 2
Cc1ccc(S(=O)(=O)N[C@@H]2CCCN(Cc3cccc(OCCO)c3)C2)cc1 | / | -21[16.7 µM] | / | / | / | 85*
Cc1cc(C(=O)NC2CCCc3c2cnn3-c2ccc(C)c(C)c2)nc(C)n1 (stereo not given) | -6 | 8 | -23 | 11 | -31 | 5
Cc1ccc(Nc2nc(N)c3ccccc3n2)cc1Cl | / | -307 | 28* | 9 | 0 | -6
O=C(C[C@@H]1C=C[C@H](NC(=O)Nc2ccccc2)[C@@H](CO)O1)NCc1cccc(F)c1 | / | 2[16.7 µM] | / | / | 4 | 1
CCC(=O)N1[C@H](CO)[C@@H](c2ccccc2)C12CN(Cc1cc(F)ccc1F)C2 | / | / | / | / | 6 | /
C[C@@H]1CCCCO[C@H](CN(C)C)[C@@H](C)CN([C@@H](C)CO)C(=O)c2cc(NS(=O)(=O)c3cccs3)ccc2O1 | 0[16.7 µM] | 14[16.7 µM] | / | / | 11 | 10
COc1c(F)cc2[nH]c3c(c2c1F)CCNC3=O | / | 65* | 1 | -2 | 32 | 1
SMILES | miR122 inh | Env fusion inh | dFosB activator | Rtt109 HAT inh | GSIS activator | Cneo AK release
CC/C(=N\Nc1ccnc2cc(Cl)ccc12)c1ccc(O)cc1 | / | -15 | -8 | -11 | -7 | -1
COc1ccccc1/C=C\C(=O)NCC(=O)N/N=C/c1cccc(OC)c1O | 2 | 9 | 30* | -6 | -3 | 3
COc1ccc(N2CCN(C(c3ccco3)c3sc4nc(C)nn4c3O)CC2)cc1 (stereo not given) | / | -2 | -12 | -4 | 16 | /
COc1ccc2c3c(n(C)c2c1)[C@@H](CO)N(C(=O)c1cnccn1)CC31CCN(C(=O)c2cnccn2)CC1 | / | -3[16.7 µM] | / | / | 17 | /
CC(C)(C)N1C(=O)[C@H]2[C@@H](c3ccc(Br)cc3)N3C(=O)N(c4cccc(Br)c4)C(=O)[C@@]3(Cc3ccccc3)[C@H]2C1=O | -8 | / | -4 | -6 | / | -2
CNC[C@H]1Oc2ncc(C#CCC(C)C)cc2C(=O)N([C@H](C)CO)C[C@H]1C | 22[16.7 µM] | -11[16.7 µM] | / | / | 0 | 90*
CCCCCCCCN1C(=O)[C@H](CC(=O)N2CCCCC2)C[C@@]2(C(=O)OC)CC(C)(C)CC=C12 | / | 28 | / | / | 81* | /
O=C(C[C@H]1CC[C@@H](NC(=O)Nc2ccccc2)[C@H](CO)O1)NCc1cccc(F)c1 | / | -245[16.7 µM] | / | / | -2 | 0
COc1cc(N(C)C)ccc1C=c1c2ccccc2n2c1cc(-c1ccccc1)[n+]2C | -7 | 5 | 234* | -1 | -43 | /
CC(C)CC#Cc1ccc2c(c1)O[C@@H](CN(C)S(=O)(=O)c1ccc(F)cc1)[C@H](C)CN([C@@H](C)CO)S2(=O)=O | -8[16.7 µM] | 60*[16.7 µM] | / | / | -7 | -5
CCc1ccc(C(=O)CSc2ncn[nH]2)cc1 | -8 | -52 | -2 | + | / | 2
COCC(=O)N(C)C[C@H]1Oc2ncc(-c3ccccc3OC)cc2C(=O)N([C@H](C)CO)C[C@@H]1C | -5[16.7 µM] | -3[16.7 µM] | / | / | 8 | 0
COc1ccccc1NC(=O)Oc1ccc(C(C)=O)cc1 | -3 | 59* | 4 | -9 | / | -2
COC(=O)c1ccc(NC(=O)CSC2=Nc3ccccc3C3CC=NN23)cc1 (stereo not given) | 4 | / | -15 | 2 | / | -1
COc1ccc(CNC(=O)C2=CC(c3ccc(OC)c(OC)c3)=NS(=O)(=O)N2C)cc1 | 1 | / | -1 | -4 | 2 | -1
COc1ccc2c3c(n(C)c2c1)[C@@H](CO)N(C(=O)CN1CCOCC1)CC31CCN(C)CC1 | / | / | / | / | 29 | /
CN(C)CCNC(=O)c1cccc2nc3cccc(F)c3nc12 | / | 0 | 33* | -1 | -17 | /
CC(C)CC#Cc1cnc2c(c1)C(=O)N([C@H](C)CO)C[C@@H](C)[C@@H](CN(C)C(=O)c1ccc3c(c1)OCO3)O2 | -3[16.7 µM] | -2[16.7 µM] | / | / | -23 | 89*

Bioassay records from PubChem BioAssay.
